Hits are enriched below; roughly 6.6% of the tested compounds scored in any of these assays.
HUVEC prolif 384: blocks proliferation of human endothelial cells; HUVEC proliferation, CellTiter-Glo luminescence, 72 h; active compounds read low; viability, % at 10 µM (by protocol); 1.1% of 86,000 active; AID 648;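 active = viability at or below 30%; inactive = viability above 30%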;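 note: 100% = median luminescence of DMSO-only cell control wells on each plate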
H69AR growth 86K: growth inhibitors of human H69AR lung tumor cells; AID 598; H69AR lung tumor viability, ATP luminescence, 72 h; active compounds read low; viability, % at 10 µM; 6% of 85,000 active;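 active = viability at or below 40%; inactive = viability above 40%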;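 note: multidrug resistant small cell line overexpressing MRP-1 efflux transporter; 100% = mean luminescence of untreated control wells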
Fibroblast inh: blocks proliferation of human lung fibroblasts | LL 47 human lung fibroblast viability, ATP luminescence; active compounds read low | viability, % at 10 µM | 1.1% of 85,000 active | AID 719;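 active = viability at or below 50% in the single dose screen; inactive = viability above 50%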;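 note: compound exposure lasted 72 h before the ATP readout; 100% = median luminescence of untreated cell-only wells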
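Signal: luminescent ATP detection, CellTiter-Glo; assay system: LL 47 human lung fibroblasts; input: 1,150 cells/well; incubation: overnight cell rest, 72 h compound treatment at 37 °C; measure: % viability versus median cells-only luminescence; medium: IMEM growth medium with 15% fetal bovine serum; dosing: compound addition at 0.1% DMSO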
Jurkat viability: cytotoxicity toward Jurkat cells; 1.2% of 56,000 active; Jurkat E6.1 viability, ATP luminescence, 48 h; inhibition, % at 4 µM;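 active = inhibition above the mean inhibition of all tested compounds plus 3 SD, cut at about 28% in these data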
An asterisk follows results filed as active.

`COc1ccccc1N1CCN(C(=O)COc2ccc(C)cc2Br)CC1` gave HUVEC prolif 384 103, H69AR growth 86K 49, Fibroblast inh 95 and Jurkat viability 6.
`Cc1ccc(-n2ncc3c(NCc4ccc5c(c4)OCO5)ncnc32)c(C)c1` gave HUVEC prolif 384 89, H69AR growth 86K 28* and Fibroblast inh 68.
Screening CC1CC(C(F)F)n2nc(C(=O)Nc3sc4c(c3C#N)CCC(C(C)(C)C)C4)nc2N1 (centres undefined) returned HUVEC prolif 384 21*, H69AR growth 86K 18* and Fibroblast inh 53.
For CC1(c2ccccc2)CC(C)(C)N2C(=O)C3(C(C#N)=C(N)Oc4cc(O)ccc43)c3cccc1c32 (centres undefined) the results were HUVEC prolif 384 13*, H69AR growth 86K 80 and Fibroblast inh 101.
`CCOc1ccccc1NC(=O)CN(c1cc(C)cc(C)c1)S(=O)(=O)c1c(C)noc1C` gave HUVEC prolif 384 91, H69AR growth 86K 73, Fibroblast inh 93 and Jurkat viability -6.
O=C(NC1CCCCC1)N1CCC(c2nc(-c3ccc(S(=O)(=O)N4CCCC4)cc3)no2)CC1 was read as HUVEC prolif 384 73, H69AR growth 86K 30*, Fibroblast inh 83 and Jurkat viability 9.
Screening COc1ccc(N2CCN(c3nc4c(c(=O)n(C)c(=O)n4C)n3CCCc3ccccc3)CC2)cc1 returned HUVEC prolif 384 96, H69AR growth 86K 80, Fibroblast inh 105 and Jurkat viability -11.
CCCn1c(=NC(=O)c2ccc3c(c2)OCO3)c(C#N)cc2c(=O)n3cccc(C)c3nc21 was read as HUVEC prolif 384 79, H69AR growth 86K 38*, Fibroblast inh 83 and Jurkat viability -10.
CCCc1ccc(OCc2ccc(C(=O)N3CCN(c4ccccn4)CC3)o2)c(OC)c1 was read as HUVEC prolif 384 59, H69AR growth 86K 61, Fibroblast inh 93 and Jurkat viability 2.
For CCN(CC)CC(O)COc1ccc2c(c1)OCO2 (centres undefined) the results were HUVEC prolif 384 91, H69AR growth 86K 93 and Fibroblast inh 91.
Cc1csc(SCC(=O)Nc2ncc(Cl)c(C)c2Cl)n1 was read as HUVEC prolif 384 96, H69AR growth 86K 90 and Fibroblast inh 112.
CCc1ccc(CNc2ccc(O)cc2)cc1 was read as HUVEC prolif 384 69, H69AR growth 86K 53, Fibroblast inh 97 and Jurkat viability 38*.
`C/C=C(\CS(=O)(=O)c1ccccc1)S(=O)(=O)c1ccccc1` gave HUVEC prolif 384 89, H69AR growth 86K 25*, Fibroblast inh 64 and Jurkat viability 0.
`O=[N+]([O-])c1ccccc1CNC(Cc1ccccc1)c1ccccc1` (centres undefined) gave HUVEC prolif 384 103, H69AR growth 86K 71 and Fibroblast inh 91.
Screening CCOc1ccc(N(CC(=O)Nc2ccc(C)c(C)c2)S(=O)(=O)c2c(C)noc2C)cc1 returned HUVEC prolif 384 67, H69AR growth 86K 48, Fibroblast inh 90 and Jurkat viability 16.
`Cc1cc(C)n(-c2nnc(C)c(=O)[nH]2)n1` gave Jurkat viability 3.
Cc1ccc(Nc2nc(C(=O)N3CCC(C(=O)NCCN4CCOCC4)CC3)cs2)cc1 was read as HUVEC prolif 384 92, H69AR growth 86K 99, Fibroblast inh 100 and Jurkat viability 5.
`COc1ccccc1N1CCN(C(=O)c2sc3nc(-c4ccc(F)cc4)cn3c2C)CC1` gave HUVEC prolif 384 64, H69AR growth 86K 57, Fibroblast inh 99 and Jurkat viability 13.
Screening Cc1cc(C)cc(NC(=O)NC2CCN(CC(=O)Nc3c(C)cc(C)cc3C)CC2)c1 returned HUVEC prolif 384 79, H69AR growth 86K 81 and Fibroblast inh 125.
`Cc1sc2ncnc(Sc3nnc4sc5ccccc5n34)c2c1C` gave HUVEC prolif 384 97, H69AR growth 86K 35* and Fibroblast inh 93.
`CNc1sc(C(=O)c2cccs2)c(N)c1-c1nc2ccccc2s1` gave HUVEC prolif 384 60, H69AR growth 86K 63, Fibroblast inh 83 and Jurkat viability 4.
O=C(Nc1nnc(-c2cccs2)o1)c1cccc(C(F)(F)F)c1 was read as HUVEC prolif 384 39, H69AR growth 86K 23*, Fibroblast inh 69 and Jurkat viability 64*.
CCn1c(SCC(=O)N2CCN(c3ccccc3F)CC2)nnc1-c1ccoc1C was read as HUVEC prolif 384 108, H69AR growth 86K 102, Fibroblast inh 103 and Jurkat viability 6.
CCC(C)NC(=O)CSc1nc2c(sc(=S)n2Cc2ccco2)c(=O)n1-c1ccccc1 (centres undefined) was read as HUVEC prolif 384 82, H69AR growth 86K 32* and Fibroblast inh 94.
For Cc1cccc2c1NC(=O)/C2=C\C(=O)c1cccs1 the results were HUVEC prolif 384 29*, H69AR growth 86K 2.1* and Fibroblast inh 6.1*.
`CCCCSc1nnc(CCCCCNC(=O)OC(C)(C)C)o1` gave HUVEC prolif 384 83, H69AR growth 86K 87, Fibroblast inh 89 and Jurkat viability 10.
For CCCCn1c(Nc2ccccc2)nc2ccccc21 the results were HUVEC prolif 384 117, H69AR growth 86K 87 and Fibroblast inh 102.
`Cc1c(C(=O)NCC2COc3ccccc3O2)oc2ccc(S(=O)(=O)N3CCOCC3)cc12` (centres undefined) gave HUVEC prolif 384 67, H69AR growth 86K 53 and Fibroblast inh 98.
For Cc1cccc(N2CCc3c2nc2ccc(Br)cc2c3N)c1 the results were HUVEC prolif 384 62, H69AR growth 86K 22* and Fibroblast inh 99.
Screening COc1cccc2c1OC1(C)CC2NC(=O)N1Cc1ccccc1 (centres undefined) returned HUVEC prolif 384 107, H69AR growth 86K 101 and Fibroblast inh 98.
O=C(Nc1ccc2c(c1)OCO2)C1CCN(S(=O)(=O)c2cccc3cccnc23)CC1 was read as HUVEC prolif 384 83, H69AR growth 86K 81, Fibroblast inh 94 and Jurkat viability 1.
Screening COc1cccc(C2=CC(c3ccc(N(C)C)cc3)n3nnnc3N2)c1 (centres undefined) returned HUVEC prolif 384 75, H69AR growth 86K 15* and Fibroblast inh 89.
Screening Cc1c(/C=C(\C#N)c2nn(-c3ccccc3)c(N)c2C#N)c2ccccc2n1Cc1ccc(F)cc1 returned HUVEC prolif 384 36, H69AR growth 86K 9.6* and Fibroblast inh 65.
O=C(Nc1ccc(-c2nc3c(ccc4ccccc43)o2)cc1)c1ccco1 was read as HUVEC prolif 384 69, H69AR growth 86K 19* and Fibroblast inh 40*.
For CN(C)c1cc(-c2ccccc2)nc(N)n1 the results were HUVEC prolif 384 72, H69AR growth 86K 40*, Fibroblast inh 92 and Jurkat viability 4.
`CCOC(=O)C(C(C)=O)c1c(Br)c(O)c(O)c2c(C(=O)c3ccc(C)cc3)coc12` (centres undefined) gave HUVEC prolif 384 60, H69AR growth 86K 1.4*, Fibroblast inh 10* and Jurkat viability 61*.
Cc1ccc(NC2=CC(=O)C(=O)c3ccccc32)cc1 was read as HUVEC prolif 384 6.5*, H69AR growth 86K 3.4* and Fibroblast inh 7.3*.

Source: PubChem BioAssay (several laboratories)
